Measured values: ChEMBL document CHEMBL1156066 (J Med Chem, 2009)
In brackets after ≈: the same amount, converted by molar mass.

Tests used:
[1] = Solubility at pH 1.5; assay type: physicochemical; details: buffer
[2] = Oral bioavailability in monkey at 5 mg/kg; assay type: ADME, organism-based, Macaca mulatta; details: rhesus monkey, in vivo
[3] = Stability at pH 2 after 48 hrs; assay type: physicochemical; details: buffer, pH 2, 48 h
Procedure, shortened: (§1)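 The compound was held in solution at pH 2 or pH 7 for 48 h at 37 C and then checked for chemical change.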

[4] = Cytotoxicity against human larynx cancer cells; assay type: cell-based, Cancer cell lines
[5] = biological target: Cytochrome P450 2C19 (Homo sapiens, UniProt P33261); assay: Inhibition of recombinant CYP2C19; assay type: ADME
Cytochrome P450 2C19, sequence (P33261 whole entry): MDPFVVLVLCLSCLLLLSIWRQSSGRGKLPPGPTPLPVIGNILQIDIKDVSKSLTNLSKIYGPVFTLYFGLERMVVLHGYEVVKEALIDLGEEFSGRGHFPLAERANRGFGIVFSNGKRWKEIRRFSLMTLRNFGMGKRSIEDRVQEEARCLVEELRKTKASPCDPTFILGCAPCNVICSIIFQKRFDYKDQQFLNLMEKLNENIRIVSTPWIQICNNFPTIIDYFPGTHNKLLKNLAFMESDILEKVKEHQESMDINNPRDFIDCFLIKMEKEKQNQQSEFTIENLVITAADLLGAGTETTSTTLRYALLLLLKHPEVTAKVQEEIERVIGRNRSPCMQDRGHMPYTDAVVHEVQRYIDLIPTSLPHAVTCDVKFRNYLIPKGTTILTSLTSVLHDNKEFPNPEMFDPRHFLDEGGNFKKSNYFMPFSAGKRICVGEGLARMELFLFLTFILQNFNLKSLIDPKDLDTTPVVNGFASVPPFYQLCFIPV

[6] = Ratio of plasma concentration in dog at 5 mg/kg, po to EC50 for HIV1 clinical isolates; assay type: ADME, organism-based; design: dose 5 mg/kg, route oral; details: in vivo
[7] = Solubility at pH 4 to 8; assay type: physicochemical; details: buffer
[8] = Metabolic stability in human liver microsomes assessed as half life; assay type: ADME, Microsome
[9] = tested on: Rattus norvegicus; assay: AUC in rat at 5 mg/kg, po; assay type: ADME, organism-based, Plasma; design: dose 5 mg/kg, route oral; details: in vivo
[10] = Cytotoxicity against human hepatic cancer cells; assay type: cell-based, Cancer cell lines
[11] = Inhibition of HIV1 JRFL gp120/CD4 interaction in human HeLa67 cells assessed as inhibition of viral entry after 3 days by luciferase reporter gene assay; assay type: cell-based
Procedure, shortened: (§2)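 HeLa 67 cells (HeLa expressing CD4, CCR5 and CXCR4; DMEM, 10% heat-inactivated FBS, penicillin/streptomycin) were plated at 10^5 cells/well the day before infection. They were then infected with HIV LAI-Δenv-luc pseudotyped with JRFL or LAI envelope, in the presence of 10-step 3-fold DMSO serial dilutions (30 mM stocks), run in duplicate. After 3 days at 37 C, firefly luciferase was read. EC50 was from a one-site fit.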

[12] = Cytotoxicity against human T cell; assay type: cell-based; details: T cells
[13] = Cytotoxicity against human MT2 cells after 3 days by XTT assay; assay type: cell-based
Procedure, shortened: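 Uninfected MT-2 cells were exposed to 10-step 3-fold serial compound dilutions (30 mM DMSO stocks), run in parallel with the antiviral assay. Cell health was read by XTT after 3 days. CC50 was fitted with the same one-site equation as EC50.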

[14] = biological target: T1, Cytochrome P450 3A4 (Homo sapiens, UniProt P08684); assay: Inhibition of recombinant CYP3A4 using 7-benzyloxyresorufin as substrate; assay type: ADME
T1 sequence (P08684 whole entry): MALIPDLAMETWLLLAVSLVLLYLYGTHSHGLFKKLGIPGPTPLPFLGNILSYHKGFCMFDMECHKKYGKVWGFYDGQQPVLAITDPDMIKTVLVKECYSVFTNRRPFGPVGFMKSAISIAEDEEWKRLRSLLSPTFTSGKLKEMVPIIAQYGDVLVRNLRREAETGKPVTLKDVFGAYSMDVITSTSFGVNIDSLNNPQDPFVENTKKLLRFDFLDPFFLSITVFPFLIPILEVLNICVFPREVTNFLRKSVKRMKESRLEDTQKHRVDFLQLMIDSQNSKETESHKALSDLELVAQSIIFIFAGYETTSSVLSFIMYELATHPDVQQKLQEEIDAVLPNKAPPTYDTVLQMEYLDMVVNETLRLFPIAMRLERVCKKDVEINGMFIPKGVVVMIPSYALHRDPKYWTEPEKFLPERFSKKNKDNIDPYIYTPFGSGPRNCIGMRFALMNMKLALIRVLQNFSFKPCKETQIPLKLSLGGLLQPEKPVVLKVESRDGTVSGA

[15] = biological target: T2, Cytochrome P450 1A2 (Homo sapiens, UniProt P05177); assay: Inhibition of recombinant CYP1A2; assay type: ADME
T2 sequence (P05177 whole entry): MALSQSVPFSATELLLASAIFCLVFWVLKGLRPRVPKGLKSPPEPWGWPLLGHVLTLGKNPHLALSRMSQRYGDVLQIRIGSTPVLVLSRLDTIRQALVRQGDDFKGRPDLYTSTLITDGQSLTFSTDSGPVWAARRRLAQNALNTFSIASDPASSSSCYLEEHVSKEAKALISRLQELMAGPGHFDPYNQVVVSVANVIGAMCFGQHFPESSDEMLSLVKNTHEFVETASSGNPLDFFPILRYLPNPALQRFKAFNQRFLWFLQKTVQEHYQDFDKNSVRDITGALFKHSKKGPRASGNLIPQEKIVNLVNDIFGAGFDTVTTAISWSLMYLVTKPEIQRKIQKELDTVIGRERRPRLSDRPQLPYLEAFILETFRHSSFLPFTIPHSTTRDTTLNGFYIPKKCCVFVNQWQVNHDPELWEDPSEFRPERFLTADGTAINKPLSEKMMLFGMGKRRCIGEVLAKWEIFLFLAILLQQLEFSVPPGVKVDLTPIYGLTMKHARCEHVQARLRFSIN

[16] = Lipophilicity, log D at pH 6.5; assay type: physicochemical; details: buffer
Procedure, shortened: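 Log D was measured by the octanol/water shake-flask method using phosphate buffered solution, pH 6.5.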

[17] = Cytotoxicity against human neuronal tumor cells; assay type: cell-based
[18] = Stability at pH 7 after 48 hrs; assay type: physicochemical; details: buffer, pH 7, 48 h; procedure, shortened: as §1
[19] = biological target: Cytochrome P450 2D6 (Homo sapiens, UniProt P10635); assay: Inhibition of recombinant CYP2D6; assay type: ADME
Cytochrome P450 2D6, sequence (P10635 whole entry): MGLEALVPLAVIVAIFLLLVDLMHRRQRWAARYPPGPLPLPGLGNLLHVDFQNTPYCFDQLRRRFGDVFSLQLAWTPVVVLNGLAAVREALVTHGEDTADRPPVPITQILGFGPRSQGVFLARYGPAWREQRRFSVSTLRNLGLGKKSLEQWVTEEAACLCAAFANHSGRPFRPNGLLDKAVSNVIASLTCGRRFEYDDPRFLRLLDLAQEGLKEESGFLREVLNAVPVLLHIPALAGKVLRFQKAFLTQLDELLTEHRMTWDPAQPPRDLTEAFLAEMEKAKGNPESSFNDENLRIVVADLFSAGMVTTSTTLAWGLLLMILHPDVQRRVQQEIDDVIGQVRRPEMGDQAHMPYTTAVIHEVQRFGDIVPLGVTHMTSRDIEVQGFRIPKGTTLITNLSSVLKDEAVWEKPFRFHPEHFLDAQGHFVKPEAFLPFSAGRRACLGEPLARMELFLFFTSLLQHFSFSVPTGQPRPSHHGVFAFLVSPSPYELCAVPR

[20] = Ratio of plasma concentration in rat at 5 mg/kg, po to EC50 for HIV1 clinical isolates; assay type: ADME, organism-based; design: dose 5 mg/kg, route oral; details: in vivo
[21] = biological target: Cytochrome P450 2C9 (Homo sapiens, UniProt P11712); assay: Inhibition of recombinant CYP2C9; assay type: ADME
Cytochrome P450 2C9, sequence (P11712 whole entry): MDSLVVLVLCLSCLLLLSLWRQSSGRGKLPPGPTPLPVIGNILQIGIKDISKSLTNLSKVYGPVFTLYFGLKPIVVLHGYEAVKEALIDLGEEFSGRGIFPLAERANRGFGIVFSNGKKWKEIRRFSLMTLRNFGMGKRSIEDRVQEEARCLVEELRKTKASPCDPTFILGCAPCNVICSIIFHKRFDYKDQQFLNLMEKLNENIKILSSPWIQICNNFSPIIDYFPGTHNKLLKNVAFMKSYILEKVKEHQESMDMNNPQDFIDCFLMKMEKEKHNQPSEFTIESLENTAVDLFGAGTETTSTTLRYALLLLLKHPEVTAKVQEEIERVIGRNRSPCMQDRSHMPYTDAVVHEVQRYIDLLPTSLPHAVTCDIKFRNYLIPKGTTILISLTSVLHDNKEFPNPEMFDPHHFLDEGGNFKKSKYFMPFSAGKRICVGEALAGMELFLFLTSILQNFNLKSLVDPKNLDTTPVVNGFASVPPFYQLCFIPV

[22] = Aqueous solubility of crystalline form of compound in buffer solution of pH 6.5 at 25 degC; assay type: physicochemical
Procedure, shortened: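 Solubility of the crystalline solid was measured 24-72 h after adding it to phosphate buffered solution, pH 6.5, at room temperature.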

[23] = tested on: Hepatocyte; assay: Cytotoxicity against human hepatocytes up to 200 uM in absence of CYP450 enzymes; assay type: ADME, cell-based
Procedure, shortened: (§3)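 Hepatocytes in vitro were exposed to concentrations up to 200 μM, with or without expression of each of the four major CYP 450 enzymes.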

[24] = Cytotoxicity against human cervical cancer cells; assay type: cell-based, Cancer cell lines
[25] = tested on: Human immunodeficiency virus 1; assay: Antiviral activity against HIV1 clinical isolates; assay type: functional, organism-based
[26] = biological target: Voltage-gated inwardly rectifying potassium channel KCNH2 (Homo sapiens, UniProt Q12809); assay: Inhibition of human ERG by channel flux assay
Voltage-gated inwardly rectifying potassium channel KCNH2, sequence (Q12809 whole entry): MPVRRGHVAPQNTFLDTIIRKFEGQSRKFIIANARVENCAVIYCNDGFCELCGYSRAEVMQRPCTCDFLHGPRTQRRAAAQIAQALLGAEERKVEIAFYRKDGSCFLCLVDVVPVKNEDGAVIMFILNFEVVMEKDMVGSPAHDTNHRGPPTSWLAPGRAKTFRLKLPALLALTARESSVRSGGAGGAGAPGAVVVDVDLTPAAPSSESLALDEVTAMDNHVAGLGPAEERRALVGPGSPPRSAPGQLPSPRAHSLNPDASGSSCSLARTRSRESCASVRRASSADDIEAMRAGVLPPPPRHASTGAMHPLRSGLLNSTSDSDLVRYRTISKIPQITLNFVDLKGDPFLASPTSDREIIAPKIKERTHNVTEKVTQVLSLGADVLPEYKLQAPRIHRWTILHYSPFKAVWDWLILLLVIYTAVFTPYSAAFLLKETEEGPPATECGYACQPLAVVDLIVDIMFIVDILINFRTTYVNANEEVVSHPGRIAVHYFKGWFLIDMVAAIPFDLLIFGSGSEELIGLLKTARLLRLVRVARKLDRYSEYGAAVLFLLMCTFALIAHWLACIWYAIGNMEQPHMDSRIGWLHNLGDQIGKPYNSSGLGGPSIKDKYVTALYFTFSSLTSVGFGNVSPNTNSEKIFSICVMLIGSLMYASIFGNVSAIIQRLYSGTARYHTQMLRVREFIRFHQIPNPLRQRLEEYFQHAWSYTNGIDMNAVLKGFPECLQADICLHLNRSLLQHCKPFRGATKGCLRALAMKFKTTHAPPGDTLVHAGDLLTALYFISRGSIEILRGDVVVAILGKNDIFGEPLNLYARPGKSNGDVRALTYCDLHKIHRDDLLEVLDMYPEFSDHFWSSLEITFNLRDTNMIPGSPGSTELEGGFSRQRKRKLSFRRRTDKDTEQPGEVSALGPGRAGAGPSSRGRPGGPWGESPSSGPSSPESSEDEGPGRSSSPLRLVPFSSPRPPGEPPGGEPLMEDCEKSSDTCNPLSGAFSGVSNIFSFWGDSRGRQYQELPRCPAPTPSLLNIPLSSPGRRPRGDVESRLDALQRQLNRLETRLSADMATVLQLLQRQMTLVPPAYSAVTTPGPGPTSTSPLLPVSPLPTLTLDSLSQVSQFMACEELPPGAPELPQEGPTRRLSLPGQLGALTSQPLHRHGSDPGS

[27] = Cytotoxicity against human PBMC; assay type: cell-based
[28] = Cytotoxicity against HEK cells; assay type: cell-based, HEK293; details: human
[29] = Inhibition of HIV1 LAI gp120/CD4 interaction in human HeLa67 cells assessed as inhibition of viral entry after 3 days by luciferase reporter gene assay; assay type: cell-based; procedure, shortened: as §2
[30] = tested on: Canis familiaris; assay: Cardiotoxicity in dog assessed as changes in ECG at 200 mg/kg; assay type: toxicity, organism-based, Canis lupus familiaris; design: dose 200 mg/kg; details: in vivo
Procedure, shortened: (§4)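 Dogs were dosed at 200 mpk, with ECG monitored for drug-related changes and plasma Cmax determined.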

[31] = biological target: T1, Cytochrome P450 3A4; assay: Inhibition of recombinant CYP3A4 using benzyloxy-4-(trifluoromethyl)coumarin as substrate; assay type: ADME
[32] = Permeability across human Caco-2 cell membrane at pH 6.5; assay type: ADME, cell-based; details: Caco-2, pH 6.5, read-out: permeability
[33] = Aqueous solubility of crystalline form of compound in buffer solution of pH 1.5 at 25 degC; assay type: physicochemical
[34] = Ratio of plasma concentration in monkey at 5 mg/kg, po to EC50 for HIV1 clinical isolates; assay type: ADME, organism-based; design: dose 5 mg/kg, route oral; details: in vivo
[35] = Oral bioavailability in rat at 5 mg/kg administered as crystalline suspension; assay type: ADME, organism-based; details: in vivo
[36] = Terminal half life in rat at 5 mg/kg, iv; assay type: ADME, organism-based; design: dose 5 mg/kg, route intravenous; details: in vivo, read-out: beta t1/2 (converted)
[37] = Aqueous solubility of crystalline form of compound in buffer solution of pH 10 at 25 degC; assay type: physicochemical
[38] = tested on: Hepatocyte; assay: Cytotoxicity against human hepatocytes up to 200 uM in presence of CYP450 enzymes; assay type: ADME, cell-based; procedure, shortened: as §3
[39] = Cmax in dog at 200 mg/kg; assay type: ADME, organism-based, Canis lupus familiaris; design: dose 200 mg/kg; details: in vivo; procedure, shortened: as §4
[40] = Cytotoxicity against human lung cancer cell; assay type: cell-based, Cancer cell lines; details: lung cancer cells
[41] = Oral bioavailability in dog at 5 mg/kg; assay type: ADME, organism-based, Canis lupus familiaris; details: in vivo
[42] = Aqueous solubility of crystalline form of compound in buffer solution of pH 2.1 at 25 degC; assay type: physicochemical
[43] = Aqueous solubility of crystalline form of compound in buffer solution of pH 11 at 25 degC; assay type: physicochemical

## COc1ncc(OC)c2c(C(=O)C(=O)N3CCN(C(=O)c4ccccc4)CC3)c[nH]c12
[1]
  solubility: 900 µg/mL (≈ 2130 µM)
[2]
  bioavailability: 60%
[3]
  Stability: Stable
[4]
  CC50: ≥ 120 µM
[5]
  IC50: > 40 µM
[6]
  Ratio: 18
[7]
  solubility: 40 µg/mL (≈ 94.7 µM)
[8]
  half-life: > 100 min
[9]
  AUC: 6.3 µg/h/mL
[10]
  CC50: ≥ 120 µM
[11]
  EC50: 0.00088 µM
[12]
  CC50: ≥ 120 µM
[13]
  CC50 at 72 h: > 300 µM
[14]
  IC50: > 40 µM
[15]
  IC50: > 40 µM
[16]
  logD: 1.5
[17]
  CC50: ≥ 120 µM
[18]
  Stability: Stable
[19]
  IC50: > 40 µM
[20]
  Ratio: 18
[21]
  IC50: 30 µM
[22]
  solubility: 40 µg/mL (≈ 94.7 µM)
[23]
  Activity: Non-toxic
[24]
  CC50: ≥ 120 µM
[25]
  EC50: 0.0365 µM
[26]
  IC50: > 80 µM
[27]
  CC50: ≥ 120 µM
[28]
  CC50: ≥ 120 µM
[29]
  EC50: 0.00115 µM
[30]
  Activity: Non-toxic
[31]
  IC50: > 40 µM
[32]
  Papp: 17.8 ×10⁻⁶ cm/s
[33]
  solubility: 900 µg/mL (≈ 2130 µM)
[34]
  Ratio: 18
[35]
  bioavailability: 55%
[36]
  half-life: 144 min
[37]
  solubility: 250 µg/mL (≈ 592 µM)
[38]
  Activity: Non-toxic
[39]
  Cmax: 33 µM
[40]
  CC50: ≥ 120 µM

## COc1ccnc2[nH]cc(C(=O)C(=O)N3CCN(C(=O)c4ccccc4)C[C@H]3C)c12
[2]
  bioavailability: 24%
[8]
  half-life: 37 min
[9]
  AUC: 0.5 µg/h/mL
[11]
  EC50: 0.00147 µM
[13]
  CC50 at 72 h: > 300 µM
[16]
  logD: 1.6
[41]
  bioavailability: 77%
[19]
  IC50: 9.7 µM
[22]
  solubility: 200 µg/mL (≈ 492 µM)
[25]
  EC50: 0.0615 µM
[29]
  EC50: 0.00268 µM
[32]
  Papp: 5.1 ×10⁻⁶ cm/s
[42]
  solubility: 1300 µg/mL (≈ 3200 µM)
[43]
  solubility: 3300 µg/mL (≈ 8120 µM)
[36]
  half-life: 18 min

## C[C@@H]1CN(C(=O)c2ccccc2)CCN1C(=O)C(=O)c1c[nH]c2ncccc12
[5]
  IC50: 10 µM
[8]
  half-life: 49.5 min
[11]
  EC50: 0.0017 µM
[13]
  CC50 at 72 h: 280 µM
[14]
  IC50: > 40 µM
[15]
  IC50: > 40 µM
[16]
  logD: 1.8
[19]
  IC50: 17 µM
[21]
  IC50: 7.9 µM
[22]
  solubility: 936 µg/mL (≈ 2490 µM)
[26]
  IC50: > 80 µM
[31]
  IC50: > 40 µM
[32]
  Papp: 16.8 ×10⁻⁶ cm/s

## C[C@@H]1CN(C(=O)c2ccccc2)CCN1C(=O)C(=O)c1c[nH]c2ccccc12
[5]
  IC50: 2.6 µM
[8]
  half-life: 16.9 min
[11]
  EC50: 0.004 µM
[13]
  CC50 at 72 h: 200 µM
[14]
  IC50: > 40 µM
[15]
  IC50: > 40 µM
[16]
  logD: 1.9
[19]
  IC50: 4.8 µM
[21]
  IC50: 5.2 µM
[22]
  solubility: 16 µg/mL (≈ 42.6 µM)
[26]
  IC50: > 80 µM
[29]
  EC50: 0.0049 µM
[31]
  IC50: > 40 µM
[32]
  Papp: 16.9 ×10⁻⁶ cm/s

## C[C@@H]1CN(C(=O)c2ccccc2)CCN1C(=O)C(=O)c1c[nH]c2cnccc12
[5]
  IC50: 7.2 µM
[8]
  half-life: 38.5 min
[11]
  EC50: 0.0216 µM
[13]
  CC50 at 72 h: > 300 µM
[14]
  IC50: > 40 µM
[15]
  IC50: > 40 µM
[16]
  logD: 1.5
[19]
  IC50: 38 µM
[21]
  IC50: 17 µM
[22]
  solubility: 487 µg/mL (≈ 1290 µM)
[26]
  IC50: > 80 µM
[31]
  IC50: > 40 µM
[32]
  Papp: < 1.5 ×10⁻⁶ cm/s

## C[C@@H]1CN(C(=O)c2ccccc2)CCN1C(=O)C(=O)c1c[nH]c2cccnc12
[5]
  IC50: 36 µM
[8]
  half-life: > 100 min
[11]
  EC50: 0.0016 µM
[13]
  CC50 at 72 h: > 300 µM
[14]
  IC50: > 40 µM
[15]
  IC50: > 40 µM
[16]
  logD: 0.9
[19]
  IC50: > 40 µM
[21]
  IC50: > 40 µM
[22]
  solubility: 932 µg/mL (≈ 2480 µM)
[26]
  IC50: > 80 µM
[31]
  IC50: > 40 µM
[32]
  Papp: 7.6 ×10⁻⁶ cm/s

## C[C@@H]1CN(C(=O)c2ccccc2)CCN1C(=O)C(=O)c1c[nH]c2ccncc12
[5]
  IC50: 17 µM
[8]
  half-life: > 100 min
[11]
  EC50: 0.576 µM
[13]
  CC50 at 72 h: > 300 µM
[15]
  IC50: > 40 µM
[16]
  logD: 1.2
[19]
  IC50: > 40 µM
[21]
  IC50: > 40 µM
[22]
  solubility: 419 µg/mL (≈ 1110 µM)
[26]
  IC50: > 80 µM
[32]
  Papp: 1.9 ×10⁻⁶ cm/s
